An excerpt weighted towards active compounds, which were near 2.2% of everything screened.
VIM-2 inh: inhibitors of Pseudomonas aeruginosa VIM-2 metallo-beta-lactamase. purified VIM-2, nitrocefin hydrolysis, epi-absorbance fluorescence. inhibition, % at 5.6 µM. 290,000 tested, 0.89% active. AID 1527;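 active means inhibition above the mean of all tested compounds plus 3 SD, cutoff set per screening run, cut at about 7.5% in these data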;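 further: red hydrolysis product quenches plate fluorescence so inhibitors raise well fluorescence; 0% = enzyme with DMSO and 100% = DMSO without enzyme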
IMP-1 inh: blocks Pseudomonas aeruginosa IMP-1 metallo-beta-lactamase; 290,000 tested, 0.45% active; inhibition, % at 5.6 µM; AID 1556; purified IMP-1, nitrocefin hydrolysis, epi-absorbance fluorescence;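 active means inhibition above the mean plus 3 SD of all compounds in the same screening run, cut at about 4.5% in these data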;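 further: 0% = IMP-1 with DMSO and 100% = DMSO wells lacking enzyme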
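System: purified IMP-1; amount: IMP-1 0.2 nM before substrate addition; compound: single dose, 5.6 µM; times: 25 °C, 15 min preincubation, 25 min reaction; signal: Epi-absorbance via hydrolysed-nitrocefin quenching of white-plate fluorescence, 480/530 nm, EDTA stop; benchmarks: DMSO with and without IMP-1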
GLD-1 TGE inh: GLD-1-TGE RNA interaction inhibition (C. elegans); inhibition, % at 5.96 µM; AID 2280; Q17339; purified GLD-1 + fluorescein TGE RNA, fluorescence polarization; 320,000 tested, 0.44% active;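 active means percent inhibition above a per-plate cutoff, the plate mean of test compounds plus 3 SD, cut at about 30% in these data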;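 further: 0% = DMSO wells with GLD-1 and probe and 100% = wells lacking GLD-1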
Bcl-xL primary: blocks human Bcl-xL binding to Bim BH3 peptide; 320,000 tested, 0.7% active; inhibition, % at 10.9 µM; GST-Bcl-xL / FITC-Bim BH3 peptide fluorescence polarization;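 active means inhibition above the mean of all tested compounds plus 3 SD, cutoff set per campaign, cut at about 30% in these data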;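 further: 0% = DMSO wells and 100% = unlabeled Bim-BH3 peptide competitor; inhibitors lower millipolarization by displacing the labeled peptide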
EBV gp42 inh: inhibitors of Epstein-Barr virus glycoprotein 42 | Q1HVG2 | Fluorescence polarization binding assay, mP read-out | inhibition, % (tested at 21.74 µM) | 220,000 tested, 0.42% active; in the data active means inhibition above about 50%
MEX-5 binding: C. elegans MEX-5 TCR-2 RNA binding activity; Q9XUB2; MEX-5/FITC-TCR2 RNA binding, fluorescence polarization; hits give low values; activity score (negative = inhibition of binding), % at 10 µM; 300,000 tested, 0.38% active;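 active means inhibition past about -25% in most replicates, and total fluorescence under double the plate's negative control median, limit read from the data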;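 further: 0% = DMSO and -100% = 5 µM competing unlabeled TCR2 RNA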
Target sequence (Q9XUB2 whole entry, looked up): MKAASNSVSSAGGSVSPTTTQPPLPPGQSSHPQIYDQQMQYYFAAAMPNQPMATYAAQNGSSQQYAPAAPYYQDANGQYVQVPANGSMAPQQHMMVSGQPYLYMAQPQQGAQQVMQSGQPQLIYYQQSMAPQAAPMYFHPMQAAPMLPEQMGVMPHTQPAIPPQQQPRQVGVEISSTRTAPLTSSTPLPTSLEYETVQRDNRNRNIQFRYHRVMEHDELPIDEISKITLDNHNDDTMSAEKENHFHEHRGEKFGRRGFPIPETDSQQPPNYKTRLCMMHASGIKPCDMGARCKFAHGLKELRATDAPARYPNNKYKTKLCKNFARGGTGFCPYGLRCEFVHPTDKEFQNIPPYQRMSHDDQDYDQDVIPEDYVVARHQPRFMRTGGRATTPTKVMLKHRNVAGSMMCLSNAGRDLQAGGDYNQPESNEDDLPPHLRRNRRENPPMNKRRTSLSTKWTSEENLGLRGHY
An asterisk follows results filed as active; x = not tested or not shown.

SMILES	VIM-2 inh	IMP-1 inh	GLD-1 TGE inh	Bcl-xL primary	EBV gp42 inh	MEX-5 binding
CC1C=CC(C)C(C(=O)O)C1C(=O)O (stereo not drawn)	-2	23*	9	1	-1	2
COc1ccc2nc(N3C(=O)/C(=C/c4ccc(Cl)cc4)NC3=S)sc2c1	-1	-2	x	x	54*	x
Cc1ccc(-n2ncc3c(NNC(=O)c4ccco4)ncnc32)c(C)c1	0	-2	3	6	7	-6
Cc1ccc([N+](=O)[O-])cc1NC(=O)c1c(-c2ccccc2)noc1C	-1	-3	2	2	x	0
CCN(CC)c1ccc(C=C2C(=O)OC(c3ccccc3)OC2=O)cc1 (stereo not drawn)	-2	-3	-4	-6	91*	2
C=C(C)c1cccc(C(C)(C)NC(=O)Nc2ccc(C)cn2)c1	-1	-1	1	0	-1	-3
Nc1oc2ccccc2c1C(=O)Cc1ccccc1O[C@@H]1O[C@H](CO)[C@@H](O)[C@H](O)[C@H]1O	x	x	6	4	x	1
Cc1ccc(N2C=Nc3ccc(C)c4nc(C)cc2c34)cc1	11*	-1	4	9	-12	-5
CC(C)c1nnc(SCC(=O)N2CCN(C(=O)c3ccco3)CC2)n1N	-5	-2	13	-4	3	2
O=[n+]1c2c(n([O-])c3cc(Br)ccc31)CCCC2	-2	-1	11	9	3	-2
O=C(OCC(O)COC(=O)c1cccnc1)c1cccnc1	0	-1	-7	-3	-15	2
COc1ccc(C(=O)Nc2cccc3c2CCCC3)c(OC)c1	x	x	1	2	x	x
Cc1c(O)c(CN(C)C)cc2c1oc(=O)c1ccccc12	11*	-1	4	2	-11	-3
Cc1c(OCc2nn[nH]n2)ccc2c3c(c(=O)oc12)CCCC3	7.8*	-4	7	12	6	0
Oc1c(Br)cc(Br)c(/C=N/n2c(-c3ccccc3)n[nH]c2=S)c1Br	-1	0	2	1	x	-37*
N#C/C(=C/c1ccc(N2CCCCCC2)o1)c1cccc(F)c1	-3	-3	-30	-82	-2	4
Oc1ccc(NC(=S)N=Nc2c(O)[nH]c3ccccc23)cc1	-3	-4	0	24	2	-26*
COc1ccccc1NC(=O)c1sc2nc(Cc3ccccc3)cc(C(F)(F)F)c2c1N	-1	0	-5	-6	74*	-143*
O=C(CNC(=O)c1ccco1)N/N=C/c1ccc(C(=O)O)cc1	-2	-3	2	2	x	3
Cc1ccccc1CSc1nnc([C@@H]2CCCN2)o1	0	5.7*	2	2	-8	0
COC(=O)c1c(NC(=O)CC2Nc3cc(C)c(C)cc3NC2=O)sc(C)c1C (stereo not drawn)	-1	4.6*	-10	2	-97	1
O=c1c2ccccc2oc2ccc(NCCCn3ccnc3)cc12	11*	-3	10	24	x	-27*
Cc1cc(C)c2c(c1)[C@@H]1C=CC[C@@H]1[C@H](c1ccc(S(=O)(=O)N3CCOCC3)cc1)N2	-1	8.1*	-1	11	9	x
CCOc1ccc(N=Cc2c(C)[nH]n(-c3nc4ccccc4[nH]3)c2=O)cc1	-3	7.2*	0	2	-15	0
CN(C)C(=O)c1ccc(NC(=O)c2ccccc2SCC(=O)N2CCCC2)cc1	x	x	6	5	x	x
SMILES	VIM-2 inh	IMP-1 inh	GLD-1 TGE inh	Bcl-xL primary	EBV gp42 inh	MEX-5 binding
N#Cc1c2c(c(NCc3cccnc3)n3c1nc1ccccc13)CCC2	12*	-5	2	8	-19	-4
CC(=O)Oc1ccc(C(=O)O)cc1OC(C)=O	0	-1	3	6	0	-1
Cc1ccc(S(=O)(=O)N2CCN(C(=O)COC(=O)C3CCC3)CC2)cc1	x	x	2	2	x	-3
O=C(O)c1nc(NCCc2ccccc2)ncc1Cl	0	-2	3	10	x	-3
COc1ccc(S(=O)(=O)N2CCC3(CC2)OCCN3S(=O)(=O)c2ccc(C)cc2)cc1OC	x	x	1	7	x	-1
N#C/C=C1/NC(=O)c2ccccc2S1	9.1*	0	-65	8	-8	3
O=C(Nc1cccc(S(=O)(=O)N2CCCCC2)c1)Nc1ccc(Cl)cc1Cl	-3	-1	0	0	-14	-1
N#CC1=C2SCN(c3ccccc3)CN2C(=O)CC1c1c(Cl)cccc1Cl (stereo not drawn)	46*	-4	1	-14	-28	-1
COc1ccc(C2=[N+](C)CCn3cccc32)c(OC)c1	3	7.2*	-2	-1	-36	0
CC(=O)c1cccc(NC(=O)CCn2c(=S)oc3ccccc32)c1	-3	-2	1	4	x	1
S=c1[nH]nc(-c2ccc(Cl)cc2Cl)n1-c1ccc2c(c1)OCCO2	9.2*	-5	1	-1	-5	-1
Cc1noc(C)c1C(=O)Nc1ccc(C#N)cc1	-3	-2	3	2	x	0
O=C(CN1C(=O)COc2ccc(S(=O)(=O)N3CCOCC3)cc21)Nc1cccc(Cl)c1	-3	-2	4	4	x	-2
COc1ccc(OC)c(/C=c2\sc3nc(-c4cccs4)nn3c2=O)c1	-6	-4	-12	-13	135*	-51*
O=C(COC(=O)CCCOc1ccccc1)NC1CCS(=O)(=O)C1 (stereo not drawn)	x	x	-5	-1	x	2
Cc1ccc(S(=O)(=O)N2CCN(C(=O)COC(=O)Cc3cccc(C(F)(F)F)c3)CC2)c(C)c1	x	x	8	1	x	-2
COc1ccc(OCC(=O)N2c3ccccc3CC2C)c([N+](=O)[O-])c1 (stereo not drawn)	x	x	1	x	x	x
O=C(O)c1cccc(S(=O)(=O)NNc2ccccc2C(F)(F)F)c1	0	25*	2	6	x	3
Cc1cc(/C=C(\C#N)C(=O)Nc2ccc(F)cc2)c(C)n1-c1ccc(N2CCOCC2)c([N+](=O)[O-])c1	1	5.0*	-1	2	-30	-1
Cc1cc(=O)oc(C)c1C(=O)OCC(=O)c1ccc(Cl)c(Cl)c1	1	5.3*	-9	3	-8	2
CN(CCC#N)c1ccc(/C=C(\C#N)c2ccccn2)cc1	3	25*	-53	3	12	-17

Source: PubChem BioAssay
